Measured values taken from ChEMBL document CHEMBL5321263, “Metabolomics-Guided Discovery, Isolation, Structure Elucidation, and Bioactivity of Myropeptins C-E from Myrothecium inundatum” (J Nat Prod, 2023).
pIC50: −log10 of the molar value. ≈ marks a conversion by molar mass, not a printed value. Calls of active or inactive are those of the source. No cut-off for these calls is given here. Where a SMILES comes first, the peptide text is derived from it. [ ]: non-standard residue; d: D form. The star is where a group is joined. Lauroyl = CCCCCCCCCCCC(=O)*; Decanoyl = CCCCCCCCCC(=O)*; Aib = CC(C)(N)C(=O)O; βAla = NCCC(=O)O

Legend:
[1] = Toxicity in zebra fish AB embryo assessed as mortality at 10 uM incubated for 48 hrs relative to control; set-up: species or system Danio rerio; settings: zebrafish, read-out: Activity
[2] = tested on: HCT-116; test: Antiproliferative activity against human HCT-116 cells measured after 24 hrs by MTT assay; assay type: functional, cell-based; settings: HCT-116, 24 h
Procedure, shortened: (§1)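 MTT read-out after 24 h; HCT-116 (7000 cells/well) or MDA-MB-231 (8000 cells/well) in DMEM with 10% FBS, 37 °C, 5% CO2, plated overnight before dosing; MTT 0.5 mg/ml final, 2 h at 37 °C; formazan dissolved in DMSO, A550; vehicle (0.5% DMSO) set as 100% growth; biological triplicates, two technical replicates.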

[3] = tested on: MDA-MB-231; test: Antiproliferative activity against human MDA-MB-231 cells measured after 24 hrs by MTT assay; assay type: functional, cell-based; settings: MDA-MB-231, 24 h; procedure, shortened: as §1
[4] = Toxicity in zebra fish AB embryo assessed as mortality incubated for 48 hrs; set-up: species or system Danio rerio; settings: zebrafish
[5] = Toxicity in human SK-MEL-5 cells assessed as calcium influx-mediated cell rupture at 16 uM measured upto 120 secs by fluorescence based analysis; settings: sk-mel-5, 2 min, time < 120 sec
[6] = Hemolytic activity in sheep erythrocytes assessed as hemolysis incubated for 1 hr by microplate reader based analysis; assay type: toxicity, cell-based, Ovis aries, Erythrocyte
Procedure, shortened: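 Defibrinated sheep blood washed 3× in PBS, diluted 1:500 (~8×10^7 cells/mL); 190 μL suspension plus 10 μL 20-fold compound stock in PBS + 0.5% DMSO, 1 h at 37 °C; centrifuged, supernatant OD450; 0.1% Triton X-100 positive control; three independent experiments.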

[7] = tested on: Staphylococcus aureus; test: Antimicrobial activity against methicillin resistant Staphylococcus aureus ATCC BAA41 measured after 16 hrs by CLSI protocol based method; assay type: functional
[8] = tested on: [Candida] auris; test: Antimicrobial activity against Candida auris CDCB11903 measured after 16 hrs by CLSI protocol based method; assay type: functional; settings: Candidozyma auris
[9] = tested on: Staphylococcus aureus; test: Antimicrobial activity against multidrug resistant Staphylococcus aureus ATCC BAA-44 measured after 16 hrs by CLSI protocol based method; assay type: functional
[10] = tested on: OVCAR-8; test: Antiproliferative activity against human OVCAR-8 cells measured after 24 hrs by MTT assay; assay type: functional; settings: read-out: LC50 (the source's name)
[11] = tested on: Staphylococcus aureus; test: Antimicrobial activity against Staphylococcus aureus ATCC 25923 measured after 16 hrs by CLSI protocol based method; assay type: functional
[12] = tested on: SK-MEL-5; test: Induction of apoptosis in human SK-MEL-5 cells assessed as membrane blebbing at 1 uM measured after 30 mins by confocal microscopy based analysis; assay type: functional, cell-based
Procedure, shortened: (§2)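 SK-Mel-5 on poly-L-lysine-coated coverslips, 24 h; 30 min at 37 °C with 2 μM MitoOrange, 0.1% Hoechst 33342 and 1 μM compound, 0.1% DMSO or 50 μM FCCP; washed in warm PBS with CaCl2/MgCl2; confocal imaging, 20x objective, transmitted light plus MitoOrange CMTMRos and Hoechst channels.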

[13] = tested on: SK-MEL-5; test: Induction of apoptosis in human SK-MEL-5 cells assessed as early apoptosis at 1 to 4 uM measured after 3 hrs by Annexin V-FITC/propidium iodide staining based flow cytometric analysis; assay type: functional, cell-based; settings: dose 1-4 µM
Procedure, shortened: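 SK-Mel-5 (1 × 10^6 cells per T25) grown 24 h, then treated 3 h in medium at 1 or 4 μM; 0.5% DMSO vehicle, 5 μM camptothecin control; trypsinised, washed, stained with FITC-annexin V and propidium iodide 15 min at RT in the dark, analysed by flow cytometry within 1 h.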

[14] = tested on: SK-MEL-5; test: Induction of mitochondrial membrane potential in human SK-MEL-5 cells assessed as reduction in accumulation of dye at 1 uM measured after 30 mins by […] staining based confocal microscopy analysis; assay type: functional, cell-based; procedure, shortened: as §2
[15] = tested on: SK-MEL-5; test: Induction of calcium influx in human SK-MEL-5 cells assessed as increase in fluorescence at 1 to 4 uM measured upto 120 secs by fluorescence based assay; assay type: functional, cell-based; settings: dose 1-4 µM, time <= 120.0 sec
[16] = Toxicity in zebra fish AB embryo assessed as mortality at 50 uM incubated for 48 hrs relative to control; set-up: species or system Danio rerio; settings: zebrafish, read-out: Activity

Row | Structure (SMILES) | pIC50 [2] | pIC50 [3] | IC50 at 1 h [6] | MIC [7] | MIC [8] | MIC [9] | MIC [11] | other results
1 | CCCCCCCCCCCC(=O)NC(C)(C)C(=O)N1CCC[C@H]1C(=O)NC(C)(C)C(=O)NC(C)(C)C(=O)N1CCC[C@H]1C(=O)NC(C)(C)C(=O)NC(C)(C)C(=O)N1CCC[C@H]1C(=O)N[C@@H](C)C(=O)NC(C)(C)C(=O)NCCC(=O)N[C@@H](C)C(=O)NC(C)(C)C(=O)NC(C)(C)C(=O)NCCC(=O)NC(C)(C)C(=O)NC(C)(C)C(=O)NC(C)(C)C(=O)N[C@@H](C)C(=O)NCCC(=O)O [listing 1 of 2 here] | 5.92 | 5.82 | 1.5 µM |  |  |  |  | mortality at 48 h, 10 µM [1]: 100%; EC50 at 48 h [4]: 5 µM; Activity [5]: Toxic
2 | CCCCCCCCCCCC(=O)NC(C)(C)C(=O)N1CCC[C@H]1C(=O)NC(C)(C)C(=O)NC(C)(C)C(=O)N1CCC[C@H]1C(=O)NC(C)(C)C(=O)NC(C)(C)C(=O)N1CCC[C@H]1C(=O)N[C@@H](C)C(=O)NC(C)(C)C(=O)NCCC(=O)N[C@@H](C)C(=O)NC(C)(C)C(=O)NC(C)(C)C(=O)NCCC(=O)NC(C)(C)C(=O)NC(C)(C)C(=O)NC(C)(C)C(=O)N[C@@H](C)C(=O)NCCC(=O)O [listing 2 of 2 here] |  |  |  | 4 µg/mL (≈ 2.16 µM) | 4 µg/mL (≈ 2.16 µM) | 4 µg/mL (≈ 2.16 µM) | 4 µg/mL (≈ 2.16 µM) | CC50 [10]: > 16 µM
3 | COc1cccc2c1[C@H](OC)[C@]13O[C@@]1(C2=O)[C@H](O)[C@H](C)[C@@](O)(C(=O)[C@@H]1O[C@H]1C)[C@@H]3O | 5.89 | 6.22 |  |  |  |  |  | 
4 | CCCCCCCCCCCC(=O)NC(C)(C)C(=O)N1CCC[C@@H]1C(=O)NC(C)(C)C(=O)NC(C)(C)C(=O)N1CCC[C@@H]1C(=O)NC(C)(C)C(=O)NC(C)(C)C(=O)N1CCC[C@H]1C(=O)N[C@@H](C)C(=O)NC(C)(C)C(=O)NCCC(=O)N[C@@H](C)C(=O)NC(C)(C)C(=O)NC(C)(C)C(=O)NCCC(=O)NC(C)(C)C(=O)NC(C)(C)C(=O)NC(C)(C)C(=O)N[C@@H](C)C(=O)NCCC(=O)O |  |  |  |  |  |  |  | Activity [12]: inactive; Activity [13]: Active; Activity [14]: Active
5 | C[C@H](CCC(=O)O)C[C@H](C)C[C@H](C)C(=O)/C=C(\O)[C@H](C)C[C@H](C)C/C=C/[C@@H](C)[C@@H](O)[C@@H](C)[C@@H](O)C[C@@H]1CC[C@@](C)([C@H]2CC[C@@](C)([C@@H](C)O)O2)O1 |  |  |  |  |  |  |  | Activity [15]: Active
6 | CCCCCCCCCC(=O)NC(C)(C)C(=O)N1CCC[C@H]1C(=O)NC(C)(C)C(=O)NC(C)(C)C(=O)N1CCC[C@H]1C(=O)NC(C)(C)C(=O)NC(C)(C)C(=O)N1CCC[C@H]1C(=O)N[C@@H](C)C(=O)NC(C)(C)C(=O)NCCC(=O)N[C@@H](C)C(=O)NC(C)(C)C(=O)NC(C)(C)C(=O)NCCC(=O)NC(C)(C)C(=O)NC(C)(C)C(=O)NC(C)(C)C(=O)N[C@@H](C)C(=O)NCCC(=O)O (Decanoyl-[Aib]P[Aib][Aib]P[Aib][Aib]PA[Aib][βAla]A[Aib][Aib][βAla][Aib][Aib][Aib]A[βAla]-OH) [listing 1 of 2 here] | 5.28 | 5.04 | 7 µM |  |  |  |  | mortality at 48 h, 50 µM [16]: 100%; EC50 at 48 h [4]: 30 µM
7 | CCCCCCCCCC(=O)NC(C)(C)C(=O)N1CCC[C@H]1C(=O)NC(C)(C)C(=O)NC(C)(C)C(=O)N1CCC[C@H]1C(=O)NC(C)(C)C(=O)NC(C)(C)C(=O)N1CCC[C@H]1C(=O)N[C@@H](C)C(=O)NC(C)(C)C(=O)NCCC(=O)N[C@@H](C)C(=O)NC(C)(C)C(=O)NC(C)(C)C(=O)NCCC(=O)NC(C)(C)C(=O)NC(C)(C)C(=O)NC(C)(C)C(=O)N[C@@H](C)C(=O)NCCC(=O)O (Decanoyl-[Aib]P[Aib][Aib]P[Aib][Aib]PA[Aib][βAla]A[Aib][Aib][βAla][Aib][Aib][Aib]A[βAla]-OH) [listing 2 of 2 here] |  |  |  | 16 µg/mL (≈ 8.76 µM) | 16 µg/mL (≈ 8.76 µM) | 16 µg/mL (≈ 8.76 µM) | 16 µg/mL (≈ 8.76 µM) | 
8 | CCCCCCCCCC(=O)NC(C)(C)C(=O)N1CCC[C@H]1C(=O)NC(C)(C)C(=O)NC(C)(C)C(=O)N1CCC[C@H]1C(=O)NC(C)(C)C(=O)NC(C)(C)C(=O)N1CCC[C@H]1C(=O)NC(C)(C)C(=O)NC(C)(C)C(=O)NCCC(=O)N[C@@H](C)C(=O)NC(C)(C)C(=O)NC(C)(C)C(=O)NCCC(=O)NC(C)(C)C(=O)NC(C)(C)C(=O)NC(C)(C)C(=O)N[C@@H](C)C(=O)NCCC(=O)O (Decanoyl-[Aib]P[Aib][Aib]P[Aib][Aib]P[Aib][Aib][βAla]A[Aib][Aib][βAla][Aib][Aib][Aib]A[βAla]-OH) [listing 1 of 2 here] | 5.21 | 5.09 | 10 µM |  |  |  |  | 
9 | CCCCCCCCCC(=O)NC(C)(C)C(=O)N1CCC[C@H]1C(=O)NC(C)(C)C(=O)NC(C)(C)C(=O)N1CCC[C@H]1C(=O)NC(C)(C)C(=O)NC(C)(C)C(=O)N1CCC[C@H]1C(=O)NC(C)(C)C(=O)NC(C)(C)C(=O)NCCC(=O)N[C@@H](C)C(=O)NC(C)(C)C(=O)NC(C)(C)C(=O)NCCC(=O)NC(C)(C)C(=O)NC(C)(C)C(=O)NC(C)(C)C(=O)N[C@@H](C)C(=O)NCCC(=O)O (Decanoyl-[Aib]P[Aib][Aib]P[Aib][Aib]P[Aib][Aib][βAla]A[Aib][Aib][βAla][Aib][Aib][Aib]A[βAla]-OH) [listing 2 of 2 here] |  |  |  | 16 µg/mL (≈ 8.69 µM) | 16 µg/mL (≈ 8.69 µM) | 16 µg/mL (≈ 8.69 µM) | 16 µg/mL (≈ 8.69 µM) | 
10 | CCCCCCCCCCCC(=O)NC(C)(C)C(=O)N1CCC[C@H]1C(=O)NC(C)(C)C(=O)NC(C)(C)C(=O)N1CCC[C@H]1C(=O)NC(C)(C)C(=O)NC(C)(C)C(=O)N1CCC[C@H]1C(=O)NC(C)(C)C(=O)NC(C)(C)C(=O)NCCC(=O)N[C@@H](C)C(=O)NC(C)(C)C(=O)NC(C)(C)C(=O)NCCC(=O)NC(C)(C)C(=O)NC(C)(C)C(=O)NC(C)(C)C(=O)N[C@@H](C)C(=O)NCCC(=O)O (Lauroyl-[Aib]P[Aib][Aib]P[Aib][Aib]P[Aib][Aib][βAla]A[Aib][Aib][βAla][Aib][Aib][Aib]A[βAla]-OH) [listing 1 of 2 here] | 5.02 | 4.95 | 2 µM |  |  |  |  | 
11 | CCCCCCCCCCCC(=O)NC(C)(C)C(=O)N1CCC[C@H]1C(=O)NC(C)(C)C(=O)NC(C)(C)C(=O)N1CCC[C@H]1C(=O)NC(C)(C)C(=O)NC(C)(C)C(=O)N1CCC[C@H]1C(=O)NC(C)(C)C(=O)NC(C)(C)C(=O)NCCC(=O)N[C@@H](C)C(=O)NC(C)(C)C(=O)NC(C)(C)C(=O)NCCC(=O)NC(C)(C)C(=O)NC(C)(C)C(=O)NC(C)(C)C(=O)N[C@@H](C)C(=O)NCCC(=O)O (Lauroyl-[Aib]P[Aib][Aib]P[Aib][Aib]P[Aib][Aib][βAla]A[Aib][Aib][βAla][Aib][Aib][Aib]A[βAla]-OH) [listing 2 of 2 here] |  |  |  | 8 µg/mL (≈ 4.28 µM) | 16 µg/mL (≈ 8.56 µM) | 8 µg/mL (≈ 4.28 µM) | 4 µg/mL (≈ 2.14 µM) | 
12 | CC[C@H](C)C[C@H](C)CCCCCCCCC(=O)N[C@H]1C[C@@H](O)[C@@H](NCCN)NC(=O)[C@@H]2[C@@H](O)CCN2C(=O)[C@H]([C@H](O)CCN)NC(=O)[C@H]([C@H](O)[C@@H](O)c2ccc(O)cc2)NC(=O)[C@@H]2C[C@@H](O)CN2C(=O)[C@H]([C@@H](C)O)NC1=O [CASPOFUNGIN] |  |  |  |  | 2 µg/mL (≈ 1.83 µM) |  |  | 
13 | NC[C@H]1O[C@H](O[C@H]2[C@H](O)[C@@H](O[C@H]3O[C@H](CO)[C@@H](O)[C@H](N)[C@H]3O)[C@H](N)C[C@@H]2N)[C@H](O)[C@@H](O)[C@@H]1O [KANAMYCIN] |  |  |  |  |  |  | 1 µg/mL (≈ 2.06 µM) | 
